Laboratory results published in ChEMBL document CHEMBL1157638, “Fluorescent epigenetic small molecule induces expression of the tumor suppressor ras-association domain family 1A and inhibits human prostate xenograft” (J Med Chem, 2010).
Activity calls are given as the source filed them. The rule behind the calls is not given here.

Columns and labels:
[1] = system: T47D; experiment: Growth inhibition of human T47D cells assessed as cell growth at 10 nM relative to untreated control; format: functional; details: read-out: Activity
[2] = system: SNB-19; experiment: Growth inhibition of human SNB19 cells assessed as cell growth at 10 uM relative to untreated control; format: functional; details: read-out: Activity
[3] = system: DU-145; experiment: Growth inhibition of human DU145 cells; format: functional
How it was run: (§1)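 Run externally at the National Cancer Institute as a 59-cell-line panel screen, with concentrations up to 100 μM. Growth was scored relative to control, where negative growth or total cell kill was possible. Data are in the Supporting Information.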

[4] = system: SF-539; experiment: Growth inhibition of human SF539 cells assessed as cell growth at 1 uM relative to untreated control; format: functional; details: read-out: Activity
[5] = system: HCT-116; experiment: Growth inhibition of human HCT116 cells assessed as cell growth at 10 uM relative to untreated control; format: functional; details: read-out: Activity; how it was run: as §1
[6] = system: NCI-H322M; experiment: Growth inhibition of human NCI-H322M cells assessed as cell growth at 1 nM relative to untreated control; format: functional; details: read-out: Activity
[7] = system: ACHN; experiment: Growth inhibition of human ACHN cells assessed as cell growth at 10 nM relative to untreated control; format: functional; details: read-out: Activity
[8] = system: HCT-116; experiment: Growth inhibition of human HCT116 cells assessed as cell growth at 10 nM relative to untreated control; format: functional; details: read-out: Activity; how it was run: as §1
[9] = system: HT-29; experiment: Growth inhibition of human HT-29 cells assessed as cell growth at 10 uM relative to untreated control; format: functional; details: read-out: Activity
[10] = molecular target: DNA (cytosine-5)-methyltransferase 1 (Homo sapiens) (UniProt P26358); experiment: Inhibition of DNA methyltransferase activity in human PC3 cells at 2 uM after 3 days; format: cell-based; details: PC-3
How it was run: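 PC-3 cells in complete growth medium treated 3 days with compound, then harvested. Nuclear extracts prepared by kit protocol, and DNMT activity measured with a commercial DNMT activity kit against untreated cells. Mean of three independent experiments ± SEM.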

[11] = system: SN12C; experiment: Growth inhibition of human SN12C cells assessed as cell growth at 100 nM relative to untreated control; format: functional; details: read-out: Activity
[12] = system: CCRF-CEM; experiment: Growth inhibition of human CCRF-CEM cells assessed as cell growth at 10 uM relative to untreated control; format: functional; details: read-out: Activity
[13] = system: HOP-92; experiment: Growth inhibition of human HOP92 cells assessed as cell growth at 1 uM relative to untreated control; format: functional; details: read-out: Activity; how it was run: as §1
[14] = system: SF-268; experiment: Growth inhibition of human SF268 cells assessed as cell growth at 10 uM relative to untreated control; format: functional; details: read-out: Activity
[15] = system: LOX IMVI; experiment: Growth inhibition of human LOXIMVI cells assessed as cell growth at 10 uM relative to untreated control; format: functional; details: read-out: Activity
[16] = system: HCC 2998; experiment: Growth inhibition of human HCC2998 cells; format: functional; details: read-out: LC50 (the source's name); how it was run: as §1
[17] = system: A549; experiment: Growth inhibition of human A549 cells assessed as cell growth at 10 nM relative to untreated control; format: functional; details: read-out: Activity
[18] = molecular target: DNA (cytosine-5)-methyltransferase 3B (Homo sapiens) (UniProt Q9UBC3); experiment: Binding affinity to DNMT3b in human PC3 cells cytoplasm at 5 uM after 6 hrs by antibody staining; format: cell-based; details: PC-3
How it was run: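 PC-3 cells were plated overnight on fibronectin/[…]-coated slides and treated with 5 μM compound or DMSO for 1-6 h. Cells were PBS-washed, fixed in 4% formaldehyde, and stained with propidium iodide (nuclei) and anti-DNMT3a or anti-DNMT3b antibody. The compound was excited at 725 nm by multiphoton laser and imaged through a 500-550 nm filter by confocal microscopy.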

[19] = Growth inhibition of human […] cells assessed as cell growth at 1 nM relative to untreated control; format: functional; details: read-out: Activity
[20] = system: COLO 205; experiment: Growth inhibition of human COLO205 cells assessed as cell growth at 1 nM relative to untreated control; format: functional; details: read-out: Activity
[21] = Growth inhibition of human Hs 578T cells assessed as cell growth at 10 nM relative to untreated control; format: functional; details: read-out: Activity
[22] = system: MDA-MB-435; experiment: Growth inhibition of human MDA-MB-435 cells assessed as cell growth at 1 nM relative to untreated control; format: functional; details: read-out: Activity
[23] = system: RXF 393; experiment: Growth inhibition of human RXF393 cells assessed as cell growth at 10 nM relative to untreated control; format: functional; details: read-out: Activity
[24] = system: OVCAR-5; experiment: Growth inhibition of human OVCAR5 cells assessed as cell growth at 10 uM relative to untreated control; format: functional; details: read-out: Activity
[25] = system: SK-OV-3; experiment: Growth inhibition of human SKOV3 cells; format: functional
[26] = system: NCI-H226; experiment: Growth inhibition of human NCI-H226 cells assessed as cell growth at 1 nM relative to untreated control; format: functional; details: read-out: Activity
[27] = system: NCI-H226; experiment: Growth inhibition of human NCI-H226 cells assessed as cell growth at 100 nM relative to untreated control; format: functional; details: read-out: Activity
[28] = system: HCC 2998; experiment: Growth inhibition of human HCC2998 cells assessed as cell growth at 10 uM relative to untreated control; format: functional; details: read-out: Activity; how it was run: as §1
[29] = system: HCT-15; experiment: Growth inhibition of human HCT15 cells assessed as cell growth at 100 nM relative to untreated control; format: functional; details: read-out: Activity; how it was run: as §1
[30] = system: IGROV-1; experiment: Growth inhibition of human IGROV1 cells assessed as cell growth at 10 uM relative to untreated control; format: functional; details: read-out: Activity
[31] = system: SK-OV-3; experiment: Growth inhibition of human SKOV3 cells assessed as cell growth at 1 nM relative to untreated control; format: functional; details: read-out: Activity
[32] = system: HCT-15; experiment: Growth inhibition of human HCT15 cells assessed as cell growth at 1 nM relative to untreated control; format: functional; details: read-out: Activity; how it was run: as §1
[33] = system: LOX IMVI; experiment: Growth inhibition of human LOXIMVI cells; format: functional
[34] = system: CCRF-CEM; experiment: Growth inhibition of human CCRF-CEM cells assessed as cell growth at 1 nM relative to untreated control; format: functional; details: read-out: Activity
[35] = system: CAKI-1; experiment: Growth inhibition of human Caki1 cells assessed as cell growth at 10 nM relative to untreated control; format: functional; details: read-out: Activity; how it was run: as §1
[36] = system: 786-0; experiment: Growth inhibition of human 786-0 cells assessed as cell growth at 1 uM relative to untreated control; format: functional; details: read-out: Activity
[37] = system: IGROV-1; experiment: Growth inhibition of human IGROV1 cells assessed as cell growth at 1 uM relative to untreated control; format: functional; details: read-out: Activity
[38] = system: EKVX; experiment: Growth inhibition of human EKVX cells assessed as cell growth at 1 uM relative to untreated control; format: functional; details: read-out: Activity; how it was run: as §1
[39] = system: SK-MEL-5; experiment: Growth inhibition of human SK-MEL-5 cells assessed as cell growth at 1 uM relative to untreated control; format: functional; details: read-out: Activity
[40] = system: T47D; experiment: Growth inhibition of human T47D cells assessed as cell growth at 1 nM relative to untreated control; format: functional; details: read-out: Activity
[41] = system: HCT-116; experiment: Growth inhibition of human HCT116 cells assessed as cell growth at 1 uM relative to untreated control; format: functional; details: read-out: Activity; how it was run: as §1
[42] = system: EKVX; experiment: Growth inhibition of human EKVX cells assessed as cell growth at 10 nM relative to untreated control; format: functional; details: read-out: Activity; how it was run: as §1
[43] = system: UO-31; experiment: Growth inhibition of human UO31 cells assessed as cell growth at 100 nM relative to untreated control; format: functional; details: read-out: Activity
[44] = system: OVCAR-4; experiment: Growth inhibition of human OVCAR4 cells assessed as cell growth at 10 nM relative to untreated control; format: functional; details: read-out: Activity
[45] = read-out: LC50 (the source's name)

Sequence of DNA (cytosine-5)-methyltransferase 1 (Homo sapiens) (P26358 whole entry): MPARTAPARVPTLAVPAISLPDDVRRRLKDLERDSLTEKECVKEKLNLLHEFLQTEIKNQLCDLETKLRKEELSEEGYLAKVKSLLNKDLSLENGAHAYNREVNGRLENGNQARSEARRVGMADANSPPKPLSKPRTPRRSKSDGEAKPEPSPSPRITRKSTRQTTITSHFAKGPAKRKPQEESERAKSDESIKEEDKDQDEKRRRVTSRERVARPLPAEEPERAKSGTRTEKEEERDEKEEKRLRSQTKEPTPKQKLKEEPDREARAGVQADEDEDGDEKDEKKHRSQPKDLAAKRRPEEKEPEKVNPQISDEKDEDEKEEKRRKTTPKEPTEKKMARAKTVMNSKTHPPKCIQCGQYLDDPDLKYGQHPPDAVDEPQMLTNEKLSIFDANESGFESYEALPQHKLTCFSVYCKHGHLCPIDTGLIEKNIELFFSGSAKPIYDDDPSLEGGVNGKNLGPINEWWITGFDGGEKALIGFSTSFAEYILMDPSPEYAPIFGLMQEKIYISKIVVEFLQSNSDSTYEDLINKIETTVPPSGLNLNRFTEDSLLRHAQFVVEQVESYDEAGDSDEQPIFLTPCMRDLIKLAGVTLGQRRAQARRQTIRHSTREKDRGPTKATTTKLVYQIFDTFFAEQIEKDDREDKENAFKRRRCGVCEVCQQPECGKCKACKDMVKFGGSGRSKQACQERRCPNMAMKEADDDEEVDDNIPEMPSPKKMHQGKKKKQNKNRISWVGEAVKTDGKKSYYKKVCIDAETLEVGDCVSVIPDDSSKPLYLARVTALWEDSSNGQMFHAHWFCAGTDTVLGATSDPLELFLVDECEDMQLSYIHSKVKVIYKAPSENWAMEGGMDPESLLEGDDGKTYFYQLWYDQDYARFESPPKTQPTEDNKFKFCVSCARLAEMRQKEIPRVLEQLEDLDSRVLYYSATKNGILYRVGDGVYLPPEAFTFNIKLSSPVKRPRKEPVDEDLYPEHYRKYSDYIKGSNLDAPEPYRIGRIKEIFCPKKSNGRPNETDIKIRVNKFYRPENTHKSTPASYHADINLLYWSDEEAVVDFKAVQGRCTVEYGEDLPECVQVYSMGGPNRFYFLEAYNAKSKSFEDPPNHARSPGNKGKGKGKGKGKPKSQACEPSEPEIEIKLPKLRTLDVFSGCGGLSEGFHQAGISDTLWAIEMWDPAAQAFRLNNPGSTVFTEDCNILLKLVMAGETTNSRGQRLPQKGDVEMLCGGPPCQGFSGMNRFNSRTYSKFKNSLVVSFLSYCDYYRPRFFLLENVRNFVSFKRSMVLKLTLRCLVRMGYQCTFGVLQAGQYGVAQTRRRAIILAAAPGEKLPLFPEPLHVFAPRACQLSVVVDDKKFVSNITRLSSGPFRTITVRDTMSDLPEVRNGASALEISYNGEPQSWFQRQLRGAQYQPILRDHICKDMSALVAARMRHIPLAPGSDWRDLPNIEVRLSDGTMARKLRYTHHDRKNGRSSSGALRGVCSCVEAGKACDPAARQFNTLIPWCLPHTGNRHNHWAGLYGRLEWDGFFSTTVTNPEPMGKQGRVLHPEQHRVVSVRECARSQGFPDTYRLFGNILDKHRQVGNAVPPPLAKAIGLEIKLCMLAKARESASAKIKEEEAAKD

Structure (SMILES): COc1ccc2c(c1)[nH]c1c(C)c(OS(=O)(=O)c3cccc4c(N(C)C)cccc34)ccc12
- growth at 0.01 µM [1]: 53%
- growth at 10 µM [2]: 27%
- GI50 [3]: 3.54 µM
- TGI [3]: > 100 µM
- CC50 [3, 45]: > 100 µM
- growth at 1 µM [4]: -30%
- growth at 10 µM [5]: 5%
- growth at 0.001 µM [6]: 98%
- growth at 0.01 µM [7]: 102%
- growth at 0.01 µM [8]: 106%
- growth at 10 µM [9]: 8%
- Activity [10]: Active
- growth at 0.1 µM [11]: 97%
- growth at 10 µM [12]: 1%
- growth at 1 µM [13]: 49%
- growth at 10 µM [14]: 27%
- growth at 10 µM [15]: 14%
- CC50 [16]: > 100 µM
- growth at 0.01 µM [17]: 97%
- Activity [18]: Active
- growth at 0.001 µM [19]: 99%
- growth at 0.001 µM [20]: 104%
- growth at 0.01 µM [21]: 103%
- growth at 0.001 µM [22]: 100%
- growth at 0.01 µM [23]: 107%
- growth at 10 µM [24]: 33%
- GI50 [25]: 5.47 µM
- TGI [25]: > 100 µM
- CC50 [25, 45]: > 100 µM
- growth at 0.001 µM [26]: 91%
- growth at 0.1 µM [27]: 85%
- growth at 10 µM [28]: -5%
- growth at 0.1 µM [29]: 92%
- growth at 10 µM [30]: 39%
- growth at 0.001 µM [31]: 103%
- growth at 0.001 µM [32]: 98%
- GI50 [33]: 48.4 µM
- TGI [33]: > 100 µM
- CC50 [33, 45]: > 100 µM
- growth at 0.001 µM [34]: 99%
- growth at 0.01 µM [35]: 86%
- growth at 1 µM [36]: 30%
- growth at 1 µM [37]: 59%
- growth at 1 µM [38]: 35%
- growth at 1 µM [39]: -3%
- growth at 0.001 µM [40]: 95%
- growth at 1 µM [41]: 25%
- growth at 0.01 µM [42]: 96%
- growth at 0.1 µM [43]: 92%
- growth at 0.01 µM [44]: 92%
